According to paper PMC10193968 (Proceedings of the National Academy of Sciences of the …, 2023):

Columns and labels:
S. frugiperda males = conditions: presence at 1% in synthetic pheromone blends; cited from earlier work
S. litura males = conditions: traps baited with their own sex pheromones; cited from earlier work
S. littoralis males = conditions: traps baited with their own sex pheromones; cited from earlier work
SfruOR5 = assay: Two-electrode voltage-clamp on Xenopus oocytes expressing SfruOR5; type: cell-based, S. frugiperda; conditions: 10^–4 M; panel of 13 pheromone compounds; confirms the Drosophila OSN profile
AncOR5 [1] = assay: Two-electrode voltage-clamp on Xenopus oocytes coexpressing AncOR5 and SlitOrco; type: cell-based, ancestor of S. littoralis and S. litura
AncOR5 [2] = assay: Single-sensillum recordings on Drosophila at1 OSNs expressing resurrected AncOR5; type: cell-based, ancestor of S. littoralis and S. litura; conditions: 10 μg loaded in the stimulus cartridge; panel of 26 pheromone compounds
SlituOR5 [3] = assay: Single-sensillum recordings on Drosophila at1 OSNs expressing SlituOR5; type: cell-based, S. litura; conditions: 10 μg loaded in the stimulus cartridge; panel of 26 pheromone compounds
AncOR5_75 = type: cell-based, ancestor of S. littoralis and S. litura; conditions: doses 10 ng to 100 µg in the stimulus cartridge
Outline: (§1)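 Dose–response by single-sensillum extracellular recording from at1 OSNs of flies expressing the receptor transgene instead of Or67d (UAS-Or crossed to Or67d-GAL4). Flies reared at 25 °C, 12 h:12 h light:dark. Stimuli lasted 500 ms, delivered from filter-paper cartridges loaded with 10 ng to 100 µg pheromone diluted in hexane.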

SexiOR5 = assay: Two-electrode voltage-clamp on Xenopus oocytes expressing SexiOR5; type: cell-based, S. exigua; conditions: 10^–4 M; panel of 13 pheromone compounds; confirms the Drosophila OSN profile
[4] = test system: S. littoralis and S. litura males; conditions: detection of the compound; cited from earlier work
SlituOR75 = assay: Single-sensillum recordings on Drosophila at1 OSNs expressing SlituOR75; type: cell-based, S. litura; conditions: 10 μg loaded in the stimulus cartridge; panel of 26 pheromone compounds
Outline: (§2)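 Receptor expressed in Drosophila at1 OSNs in place of Or67d (UAS-Or × Or67d-GAL4, double homozygous). Flies kept on cornmeal–yeast–agar at 25 °C, 12 h:12 h light:dark. Single-sensillum extracellular recording with 500 ms stimulation from Pasteur-pipette cartridges holding 10 µg compound (hexane dilution) on filter paper. Panel of 26 pheromone compounds. Active if different from solvent alone (one-way ANOVA, Dunnett's post hoc).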

SlitOR75 = assay: Single-sensillum recordings on Drosophila at1 OSNs expressing SlitOR75; type: cell-based, S. littoralis; conditions: 10 μg loaded in the stimulus cartridge; panel of 26 pheromone compounds
Outline: as §2

SlitOR5 = assay: Single-sensillum recordings on Drosophila at1 OSNs expressing SlitOR5; type: cell-based, S. littoralis; conditions: 10 μg loaded in the stimulus cartridge; panel of 26 pheromone compounds
Outline: as §2

S. exigua males = conditions: cited from earlier work
AncOR5_75_mut8x = type: cell-based; conditions: read-out: EC50, AncOR5_75_mut8x; Xenopus oocytes, concentrations 10^–8 to 10^–4 M
AncOR75 = type: cell-based, ancestor of S. littoralis and S. litura; conditions: doses 10 ng to 100 µg in the stimulus cartridge
Outline: as §1

SlituOR5 [5] = assay: Two-electrode voltage-clamp on Xenopus oocytes expressing SlituOR5; type: cell-based, S. litura; conditions: 10^–4 M; panel of 13 pheromone compounds; confirms the Drosophila OSN profile
[6] = test system: AncOR5_75 V79L_A143T_A204V; type: cell-based; conditions: 10^−5 M solution; panel of six S. littoralis pheromone compounds
Outline: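 Mutation introduced into the pCS2+ ancestral-receptor plasmid and confirmed by Sanger sequencing. Capped cRNA made with SP6 from NotI-linearized template, coexpressed with SlitOrco in Xenopus oocytes. Two-electrode voltage-clamp inward currents to six compounds at 10^-5 M, diluted from 0.1 M DMSO stocks into Ringer's (HEPES, pH 7.6). Ringer's with 0.01% DMSO as negative control. Tuning compared by principal component analysis.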

**Q.** Which “Proportion of males approaching the source in wind tunnel” value (S. frugiperda males) does the source give for `CC/C=C/CCCCCCCCCCOC(C)=O` [(E)-11-14:OAc, (E)-11-tetradecenyl acetate] here?
**A.** The value was “strongly increased the proportion of males approaching the source”.

**Q.** Which “Effect on trap catches of S. litura males” value (S. litura males) does the source give for `CCCC/C=C\CCCCCCCCO` [(Z)-9-14:OH, (Z)-9-tetradecen-1-ol] here?
**A.** Its value is “reduces catches in traps”.

**Q.** What about the “Effect on trap catches of S. littoralis males” value (S. littoralis males) of the same molecule?
**A.** The value was “reduces catches in traps”.

**Q.** Which “Response spectrum (inward current), SfruOR5” value (SfruOR5) does the source give for `CC/C=C\CCCCCCCCCCOC(C)=O` [(Z)-11-14:OAc, (Z)-11-tetradecenyl acetate] here?
**A.** Its value is “best SfruOR5 ligands”.

**Q.** What about the “Proportion of males approaching the source in wind tunnel” value (S. frugiperda males) of the same molecule?
**A.** The value was “strongly increased the proportion of males approaching the source”.

**Q.** Which results are given for `CC/C=C/C=C\CCCCCCCCOC(C)=O` [(Z,E)-9,11-14:OAc, (Z,E)-9,11-tetradecadienyl acetate]?
**A.** Inward current, AncOR5 (AncOR5 [1]; 10^−5 M solution, panel of six S. littoralis pheromone compounds): specifically responded; EC50 (AncOR5 [1]; read-out: EC50, AncOR5, Xenopus oocytes, concentrations 10^–8 to 10^–4 M): 1100 nM; Action potential frequency of at1 OSNs expressing AncOR5 (AncOR5 [2]): responded specifically; Action potential frequency of at1 OSNs expressing SlituOR5 (SlituOR5 [3]): strong responses; Activation threshold / sensitivity, dose–response of AncOR5_75 (AncOR5_75): same activation threshold as AncOR5; Response spectrum (inward current), SexiOR5 (SexiOR5): can bind; Male attraction [4]: necessary and sufficient to trigger male attraction; Action potential frequency of at1 OSNs expressing SlituOR75 (SlituOR75): low responses; Action potential frequency of at1 OSNs expressing SlitOR75 (SlitOR75): low responses; Action potential frequency of at1 OSNs expressing SlitOR5 (SlitOR5): strong responses; Response spectrum (inward current), SfruOR5 (SfruOR5): can bind; Effect on trap catches of S. exigua males (S. exigua males): decreases trap catches; EC50 (AncOR5_75_mut8x): 400 nM; Activation threshold / sensitivity, dose–response of AncOR75 (AncOR75): same activation threshold as AncOR5; Response spectrum (inward current), SlituOR5 (SlituOR5 [5]): narrowly tuned

**Q.** With `C/C=C/C/C=C\CCCCCCCCOC(C)=O` [(Z,E)-9,12-14:OAc, (Z,E)-9,12-tetradecadienyl acetate] as the molecule, how does the “Inward current, triple-mutant V79L_A143T_A204V” value [6] read?
**A.** The value was “narrow tuning”.

**Q.** What does the source list for `CC/C=C\C=C/CCCCCCCCOC(C)=O` [(Z,Z)-9,11-14:OAc, (Z,Z)-9,11-tetradecadienyl acetate]?
**A.** Action potential frequency of at1 OSNs expressing SlituOR5 (SlituOR5 [3]): significant yet minor response; Activation threshold / sensitivity, dose–response of AncOR5_75 (AncOR5_75): best ligand; Activation threshold / sensitivity, dose–response of AncOR75 (AncOR75): best ligand
